Measurements published in ChEMBL document CHEMBL3525900, “Pharmacokinetics, distribution, and metabolism of [14C]sunitinib in rats, monkeys, and humans” (Drug Metab Dispos, 2012).

Assays:
[1] = system: Rattus norvegicus; assay: Tmax as total radioactivity in female Sprague-Dawley rat plasma at 15 mg/kg, po administered as single dose by LC/MS/MS analysis; format: ADME, organism-based; parameters: dose 15 mg/kg, dosed compound name [14C]Sunitinib, route oral; conditions: in vivo
[2] = system: Rattus norvegicus; assay: Apparent terminal half life as total radioactivity in female Sprague-Dawley rat plasma at 15 mg/kg, po administered as single dose by LC/MS/MS analysis; format: ADME, organism-based; parameters: dose 15 mg/kg, dosed compound name [14C]Sunitinib, route oral; conditions: in vivo
In short: (§1)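 Single dose of [14C]sunitinib L-malate as free base, 50 µCi/kg. IV dose was 5 mg/kg by tail vein in 5 females. Oral dose was 15 mg/kg by gavage in 3 females and 3 males. Total radioactivity was by scintillation counting. […] Cmax was read from raw data, t½ by log-linear regression, AUC by linear trapezoidal rule.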

[3] = system: Rattus norvegicus; assay: Cmax as total radioactivity in male Sprague-Dawley rat plasma at 15 mg/kg, po administered as single dose by LC/MS/MS analysis; format: ADME, organism-based; parameters: dose 15 mg/kg, dosed compound name [14C]Sunitinib, route oral; conditions: in vivo; in short: as §1
[4] = system: Homo sapiens; assay: AUC (0 to infinity) as total radioactivity in human plasma at 50 mg, po administered as single dose […] by LC/MS/MS analysis; format: ADME, organism-based; parameters: dose 50 mg, time infinity, route oral, dosed compound name [14C]Sunitinib; conditions: in vivo
In short: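 Open-label phase I study in 8 subjects given one 50 mg oral dose of [14C]sunitinib (100 µCi). Plasma total radioactivity was counted by scintillation on triplicate 0.25 mL aliquots. Sunitinib was quantified by LC-MS-MS. Noncompartmental analysis: Cmax read directly, terminal t½ = ln(2)/slope of the log-concentration regression, AUC by linear trapezoidal rule to the last detectable concentration.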

[5] = Drug concentration in male albino rat testis assessed as radioactivity per gram of tissue at 20 mg/kg administered as single dose via gastric gavage measured after 72 hrs by autoradiographic analysis; format: ADME, organism-based; parameters: dose 20 mg/kg, dosed compound name [14C]Sunitinib; conditions: in vivo, po
[6] = Drug concentration in male albino rat thyroid gland assessed as radioactivity per gram of tissue at 20 mg/kg administered as single dose via gastric gavage measured after 72 hrs by autoradiographic analysis; format: ADME, organism-based; parameters: dose 20 mg/kg, dosed compound name [14C]Sunitinib; conditions: in vivo, po
[7] = Drug concentration in male albino rat testis assessed as radioactivity per gram of tissue at 20 mg/kg administered as single dose via gastric gavage measured after 168 hrs by autoradiographic analysis; format: ADME, organism-based; parameters: dose 20 mg/kg, dosed compound name [14C]Sunitinib; conditions: in vivo, po
[8] = system: Cynomolgus monkey; assay: Total drug recovery in female cynomolgus monkey at 6 mg/kg, po administered as single dose during 0 to 336 hrs by liquid scintillation counting; format: ADME, organism-based, Macaca fascicularis; parameters: dose 6 mg/kg, dosed compound name [14C]Sunitinib, route oral; conditions: in vivo
[9] = system: Cynomolgus monkey; assay: Total drug recovery in male cynomolgus monkey at 6 mg/kg, po administered as single dose during 0 to 336 hrs by liquid scintillation counting; format: ADME, organism-based, Macaca fascicularis; parameters: dose 6 mg/kg, dosed compound name [14C]Sunitinib, route oral; conditions: in vivo
[10] = system: Heart; assay: Drug concentration in male Lister Hooded pigmented rat heart assessed as radioactivity per gram of tissue at 20 mg/kg administered as single dose via gastric gavage measured after 24 hrs by autoradiographic analysis; format: ADME, organism-based; parameters: dose 20 mg/kg, dosed compound name [14C]Sunitinib; conditions: in vivo, po
[11] = Drug concentration in male Lister Hooded pigmented rat salivary gland assessed as radioactivity per gram of tissue at 20 mg/kg administered as single dose via gastric gavage measured after 24 hrs by autoradiographic analysis; format: ADME, organism-based; parameters: dose 20 mg/kg, dosed compound name [14C]Sunitinib; conditions: in vivo, po
[12] = system: Large intestine; assay: Drug concentration in male albino rat large intestine assessed as radioactivity per gram of tissue at 20 mg/kg administered as single dose via gastric gavage measured after 6 hrs by autoradiographic analysis; format: ADME, organism-based; parameters: dose 20 mg/kg, dosed compound name [14C]Sunitinib; conditions: in vivo, po
[13] = Drug concentration in female albino rat pituitary gland assessed as radioactivity per gram of tissue at 20 mg/kg administered as single dose via gastric gavage measured after 6 hrs by autoradiographic analysis; format: ADME, organism-based; parameters: dose 20 mg/kg, dosed compound name [14C]Sunitinib; conditions: in vivo, po
In short: (§2)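 Sprague Dawley albino rats, ca 7-8 weeks old, dosed once by gastric gavage with [14C]sunitinib L-malate (15 mg freebase/kg, 100 µCi/kg). One male and one female killed by CO2 at 3, 6, 24, 72 and 168 h. Carcasses frozen in solid CO2/hexane, embedded and cut into 30 µm sagittal sections, then freeze-dried. Radioactivity quantified by whole-body autoradiography against standards by regression, background subtracted.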

[14] = system: Pancreas; assay: Drug concentration in male albino rat pancreas assessed as radioactivity per gram of tissue at 20 mg/kg administered as single dose via gastric gavage measured after 3 hrs by autoradiographic analysis; format: ADME, organism-based; parameters: dose 20 mg/kg, dosed compound name [14C]Sunitinib; conditions: in vivo, po
[15] = system: Thymus; assay: Drug concentration in female albino rat thymus assessed as radioactivity per gram of tissue at 20 mg/kg administered as single dose via gastric gavage measured after 6 hrs by autoradiographic analysis; format: ADME, organism-based; parameters: dose 20 mg/kg, dosed compound name [14C]Sunitinib; conditions: in vivo, po
[16] = Drug concentration in female albino rat uveal tract assessed as radioactivity per gram of tissue at 20 mg/kg administered as single dose via gastric gavage measured after 6 hrs by autoradiographic analysis; format: ADME, organism-based; parameters: dose 20 mg/kg, dosed compound name [14C]Sunitinib; conditions: in vivo, po
[17] = system: Large intestine; assay: Drug concentration in male Lister Hooded pigmented rat large intestine assessed as radioactivity per gram of tissue at 20 mg/kg administered as single dose via gastric gavage measured after 168 hrs by autoradiographic analysis; format: ADME, organism-based; parameters: dose 20 mg/kg, dosed compound name [14C]Sunitinib; conditions: in vivo, po
[18] = system: Liver; assay: Drug concentration in male Lister Hooded pigmented rat liver assessed as radioactivity per gram of tissue at 20 mg/kg administered as single dose via gastric gavage measured after 168 hrs by autoradiographic analysis; format: ADME, organism-based; parameters: dose 20 mg/kg, dosed compound name [14C]Sunitinib; conditions: in vivo, po
[19] = system: Brain; assay: Drug concentration in male albino rat brain assessed as radioactivity per gram of tissue at 20 mg/kg administered as single dose via gastric gavage measured after 3 hrs by autoradiographic analysis; format: ADME, organism-based; parameters: dose 20 mg/kg, dosed compound name [14C]Sunitinib; conditions: in vivo, po
[20] = system: Heart; assay: Drug concentration in female Lister Hooded pigmented rat heart assessed as radioactivity per gram of tissue at 20 mg/kg administered as single dose via gastric gavage measured after 24 hrs by autoradiographic analysis; format: ADME, organism-based; parameters: dose 20 mg/kg, dosed compound name [14C]Sunitinib; conditions: in vivo, po
In short: (§3)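 Lister Hooded (pigmented) rats, ca 7-8 weeks old, acclimated 7 days, given [14C]sunitinib L-malate by gastric gavage at 20 mg/kg (15 mg freebase/kg, 100 µCi/kg). One male and one female killed by CO2 at 24, 72, 168 and 336 h. Carcasses frozen in solid CO2/hexane and embedded in frozen cellulose. 30 µm sagittal cryosections were freeze-dried. Tissue radioactivity measured by quantitative whole-body autoradiography against calibration standards, with background subtracted.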

[21] = system: Adrenal; assay: Drug concentration in male albino rat adrenal assessed as radioactivity per gram of tissue at 20 mg/kg administered as single dose via gastric gavage measured after 72 hrs by autoradiographic analysis; format: ADME, organism-based; parameters: dose 20 mg/kg, dosed compound name [14C]Sunitinib; conditions: in vivo, po
[22] = system: Heart; assay: Drug concentration in female albino rat heart assessed as radioactivity per gram of tissue at 20 mg/kg administered as single dose via gastric gavage measured after 24 hrs by autoradiographic analysis; format: ADME, organism-based; parameters: dose 20 mg/kg, dosed compound name [14C]Sunitinib; conditions: in vivo, po; in short: as §2
[23] = system: Zone of skin; assay: Drug concentration in female Lister Hooded pigmented rat abdomen skin assessed as radioactivity per gram of tissue at 20 mg/kg administered as single dose via gastric gavage measured after 24 hrs by autoradiographic analysis; format: ADME, organism-based; parameters: dose 20 mg/kg, dosed compound name [14C]Sunitinib; conditions: in vivo, po
In short: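 Pigmented Lister Hooded rats, 7-8 weeks old, received [14C]sunitinib L-malate by gavage at 20 mg/kg (15 mg freebase/kg, 100 µCi/kg). One rat per sex was killed by CO2 at each of 24, 72, 168 and 336 h. Carcasses were frozen in solid CO2/hexane and cut into 30 µm sagittal sections, then freeze-dried. Tissue radioactivity was quantified by whole-body autoradiography calibrated against standards by regression (LOQ 0.04–0.06 µg eq/g).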

[24] = system: Spleen; assay: Drug concentration in female albino rat spleen assessed as radioactivity per gram of tissue at 20 mg/kg administered as single dose via gastric gavage measured after 72 hrs by autoradiographic analysis; format: ADME, organism-based; parameters: dose 20 mg/kg, dosed compound name [14C]Sunitinib; conditions: in vivo, po
[25] = system: Adrenal; assay: Drug concentration in female Lister Hooded pigmented rat adrenal assessed as radioactivity per gram of tissue at 20 mg/kg administered as single dose via gastric gavage measured after 336 hrs by autoradiographic analysis; format: ADME, organism-based; parameters: dose 20 mg/kg, dosed compound name [14C]Sunitinib; conditions: in vivo, po; in short: as §3

## CCN(CC)CCNC(=O)c1c(C)[nH]c(/[14CH]=C2\C(=O)Nc3ccc(F)cc32)c1C.O=C(O)C[C@H](O)C(=O)O
[1]
  Tmax: 6 h
[2]
  t1/2 lambda z: 9 h
[3]
  Cmax: 5220 ngequiv/ml
[4]
  AUC: 2537.1 ng.Eq.hr/ml
[5]
  Radiolabel recovery: 0.39 ugequiv
[6]
  Radiolabel recovery: 0.24 ugequiv
[7]
  Radiolabel recovery: 0.3 ugequiv
[8]
  Radiolabel recovery: 90.7%
[9]
  Radiolabel recovery: 94.1%
[10]
  Radiolabel recovery: 0.43 ugequiv
[11]
  Radiolabel recovery: 3.52 ugequiv
[12]
  Radiolabel recovery: 5.38 ugequiv
[13]
  Radiolabel recovery: 20.88 ugequiv
[14]
  Radiolabel recovery: 11.1 ugequiv
[15]
  Radiolabel recovery: 9.8 ugequiv
[16]
  Radiolabel recovery: 4.94 ugequiv
[17]
  Radiolabel recovery: 0.06 ugequiv
[18]
  Radiolabel recovery: 0.06 ugequiv
[19]
  Radiolabel recovery: 0.3 ugequiv
[20]
  Radiolabel recovery: 0.47 ugequiv
[21]
  Radiolabel recovery: 1.52 ugequiv
[22]
  Radiolabel recovery: 0.73 ugequiv
[23]
  Radiolabel recovery: 3.23 ugequiv
[24]
  Radiolabel recovery: 0.27 ugequiv
[25]
  Radiolabel recovery: 0.66 ugequiv
